Values after ≈ are worked out from the molar mass of the structure shown.
Tests used:
HUVEC [1] = test: Antiangiogenic activity against HUVEC cells in HUVEC(Human Umbilical Vein Endothelial Cells) proliferation assay usingMTT colorimetric method; assay type: functional, cell-based
Method in brief: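 HUVEC growth measured by MTT colorimetric read-out. IC50 taken from a nonlinear regression fit with r2 > 0.9.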

HUVEC [2] = test: Antiangiogenic activity to suppress the growth factor induced tube formation byHUVEC on Matrigel was assessed at the concentration of 10 ug/mL; assay type: functional; settings: Homo sapiens
[3] = Antiangiogenic activity against chorioallantoic membrane (CAM) assay at 10 ug/egg; assay type: functional, tissue-based

| Structure (SMILES) | IC50 (HUVEC [1]) | inhibition at 10 µg/mL (HUVEC [2]) | inhibition [3] |
| --- | --- | --- | --- |
| C[C@@H]1CC[C@H]2[C@@H](C)/C(=C\Br)O[C@@H]3O[C@]4(C)CC[C@@H]1[C@]32OO4 | 4.8 µg/mL (≈ 13.4 µM) | 25% | 80% |
| CCC/C(Br)=C1/O[C@@H]2OC3(C)CC[C@H]4[C@H](C)CC[C@@H]([C@H]1C)[C@@]24OO3 (single isomer, unassigned) | 1.9 µg/mL (≈ 4.73 µM) | 10% | 8% |
| C[C@@H]1CC[C@H]2[C@@H](C)/C(=C\c3ccccc3)O[C@@H]3OC4(C)CC[C@@H]1[C@]32OO4 (single isomer, unassigned) | 1.9 µg/mL (≈ 5.33 µM) | 10% | 10% |
| CC(C)=C1O[C@@H]2OC3(C)CC[C@H]4[C@H](C)CC[C@@H]([C@H]1C)[C@@]24OO3 (single isomer, unassigned) | 2.3 µg/mL (≈ 7.46 µM) | 13% | 29% |
| C[C@@H]1CC[C@H]2[C@@H](C)C(=Cc3ccccc3)O[C@@H]3OC4(C)CC[C@@H]1[C@]32OO4 (single isomer, unassigned) | 2.3 µg/mL (≈ 6.45 µM) | 10% | 5% |
| C/C(Br)=C1/O[C@@H]2OC3(C)CC[C@H]4[C@H](C)CC[C@@H]([C@H]1C)[C@@]24OO3 (single isomer, unassigned) | 25.4 µg/mL (≈ 68 µM) | 32% | 43% |
| C/C(Br)=C1\O[C@@H]2OC3(C)CC[C@H]4[C@H](C)CC[C@@H]([C@H]1C)[C@@]24OO3 (single isomer, unassigned) | 4.5 µg/mL (≈ 12.1 µM) | 65% | 50% |
| CCC/C(Br)=C1\O[C@@H]2OC3(C)CC[C@H]4[C@H](C)CC[C@@H]([C@H]1C)[C@@]24OO3 (single isomer, unassigned) | 1.5 µg/mL (≈ 3.74 µM) | 39% | 57% |
